From PMC7568475 (Nature metabolism, 2020)
Blank lines part the entries; values can stand above or below the molecule they belong to. Where no end group is shown, it is not given here.

What was measured:
human islets [1] = assay: 15N2-arginine tracer study in human islets; assay type: cell-based; conditions: 15N2(guanidino)-L-arginine 72 h, cytokines 24 h, n=4 donors
How it was run: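 Human islets (150 in 2 ml) incubated 72 h with 15N2(guanidino)-L-arginine at 200 mg/L in RPMI with 5.5 mM glucose and 5% human A/B serum. Cytokine mix: TNF-α 10 ng/ml, IL-1β 10 ng/ml, IFNγ 100 ng/ml. Mass isotopomer distributions were corrected for natural abundance, normalized to tracer uptake, and expressed relative to PBS control set to 1.0.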

human islets [2] = assay: Viability of human islets; assay type: cell-based
How it was run: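 Human islets were cultured in PIM(S) with 5% human A/B serum and infected for PC knockdown 24 h before treatment, 72 h in total. Medium carried 1 mM argininosuccinate; cytokines were TNF-α 10, IL-1β 10 and IFNγ 100 ng/ml. AnnexinV/7AAD flow cytometry was run 48 h after cytokines. Positive cells lay ≥2 s.d. outside unstained sample means.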

[3] = tested on: β-cells in human islet grafts; assay: β-cell death in human islet grafts; assay type: in vivo; conditions: donor islets pre-treated before transplantation; grafts excised day 2
How it was run: (§1)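 Donor islets were pre-treated overnight at 37 °C with vehicle (1% DMSO), 5 µM compound, or 5 µM plus 1 mM PAA. Medium was RPMI uptake medium with 11 mM glucose, 10% serum and 0.1% Tween 80 (pH 6.0). Islets were washed and held 24 h in fresh media. Male NOD-SCID mice (10–12 wk) received single i.p. STZ 200 mg/kg. 500 islets went under the kidney capsule 24–48 h after blood glucose ≥300 mg/dl.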

diabetic NOD-SCID mice = assay type: in vivo, mouse; conditions: 500 pre-treated human islets in diabetic NOD-SCID mice, up to 53 days
How it was run: as §1

GK = conditions: cited from earlier work
human islets [4] = assay: Steady state urea quantification by GC-MS, human islets; assay type: cell-based
human islets [5] = assay: NO levels by flow cytometry; assay type: cell-based
How it was run: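 Islets were held 72 h in 33 mM versus 5.8 mM glucose. NO was read 24 h after cytokine treatment. For each replicate, 50 islets were dispersed in accutase at 37 °C, rinsed in PBS, and stained with DAF-FM 30 min at 37 °C. Mean FITC intensity by flow cytometry was normalized to PBS control set to 1.0.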

GLS = GLS activity readout; assay type: cell-based; conditions: islets, readout of GLS activity, n=2 human donors
[6] = target: T1, recombinant human glucokinase (GK, hexokinase IV) (human, UniProt P35557 1-465); assay: ITC
T1 sequence (looked up): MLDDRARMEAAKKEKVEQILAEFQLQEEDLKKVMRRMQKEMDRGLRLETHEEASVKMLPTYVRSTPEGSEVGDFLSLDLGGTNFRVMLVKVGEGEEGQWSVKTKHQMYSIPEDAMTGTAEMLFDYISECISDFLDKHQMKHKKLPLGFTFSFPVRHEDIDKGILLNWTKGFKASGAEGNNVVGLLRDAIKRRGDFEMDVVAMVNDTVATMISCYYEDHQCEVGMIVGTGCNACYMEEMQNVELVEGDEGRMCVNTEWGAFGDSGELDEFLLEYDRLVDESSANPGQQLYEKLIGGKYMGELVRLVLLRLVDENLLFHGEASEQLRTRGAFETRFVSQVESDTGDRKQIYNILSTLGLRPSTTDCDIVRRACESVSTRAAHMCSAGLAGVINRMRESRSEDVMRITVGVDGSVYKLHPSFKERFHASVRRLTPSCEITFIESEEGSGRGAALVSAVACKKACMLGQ

[7] = PC-depleted human islets, cytokines, AS 1 mM, n=4 experiments, 2 donors
[8] = human islets, inflammatory cytokines, AS 1 mM, n=3 donors

Molecule: CS(=O)(=O)c1ccc([C@@H](CC2CCCC2)C(=O)Nc2nccs2)cc1 [RO0281675]
15N2 enrichment in urea (M+2) / ureagenesis (human islets [1]): ureagenesis was not altered | viability / protection from cytokine-induced death (human islets [2]; human islets, TNF-α, IL-1β and IFNγ 48 h, n=6 donors (Fig. 1c)): does not protect human islets from cytokine-induced death | β-cell death in islet grafts [3]: ineffective | hyperglycemia reversal (blood glucose) (diabetic NOD-SCID mice): ineffective | effect on GK affinity for glucose, allosteric activation (GK): significantly augments the enzyme’s affinity for glucose

Molecule: OC[C@H]1OC(O)[C@H](O)[C@@H](O)[C@@H]1O (some centres unmarked) [glucose]
urea levels, glucotoxicity (human islets [4]; human islets, 33 mM glucose 72 h vs 5.8 mM glucose): reduces urea | NO levels, glucotoxicity (human islets [5]; 33 mM glucose 72 h vs 5.8 mM glucose): enhances NO levels

Molecule: O=C(Cc1ccccc1)Nc1nnc(CCSCCc2nnc(NC(=O)Cc3ccccc3)s2)s1 [BPTES, Bis-2-(5-phenylacetamido-1,3,4-thiadiazol-2-yl)ethyl sulfide]
urea levels with BPTES (human islets [4]; islets, n=2 human donors): does not affect islet urea levels | glutamate/glutamine (glu/gln) ratio (GLS): reduce the ratio of glutamate/glutamine

Molecule: NC(=NCCC[C@H](N)C(=O)O)N[C@@H](CC(=O)O)C(=O)O [AS, argininosuccinic acid]
viability with argininosuccinate, PC knockdown (human islets [2]; [7]): protects against inflammation toxicity | viability with argininosuccinate (human islets [2]; [8]): rescue the viability of human islets undergoing inflammation | urea levels with argininosuccinate, PC knockdown (human islets [4]; [7]): rescues urea levels | urea levels, AS dose response (human islets [4]; human islets, 10–200 µM AS): had no effect on urea levels | urea levels with argininosuccinate (human islets [4]; [8]): sufficient to increase urea levels

Molecule: COC[C@H](C)Oc1cc(O[C@@H](C)Cc2ccccc2)cc(C(=O)Nc2ccc(C(=O)O)cn2)c1 [GKA50]
urea levels (human islets [4]; human islets, inflammatory cytokines 24 h): These differences were further recapitulated with a second, structurally distinct allosteric GKA | NO levels (human islets [5]; inflammatory cytokines 24 h, DAF-FM): These differences were further recapitulated with a second, structurally distinct allosteric GKA

stoichiometry N [6]: 1
Molecule: NLWAAQRYGRELRRMDDEFVDSFKK (staple (positions not given here); not fully specified) [BAD BH3 SAHBA SD (hydrocarbon stapled peptide modeled after the phospho-BAD BH3 helix)]
